According to ChEMBL document CHEMBL1687926, “14-Aminocamptothecins: their synthesis, preclinical activity, and potential use for cancer treatment” (J Med Chem, 2011):

Assays:
NCI-H460 [1] = assay: Cytotoxicity against human H460 cells after 72 hrs by alamar blue assay; format: functional, cell-based
Outline: (§1)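 Cells seeded at 4 × 10³ per well and grown 24 h. Compounds dissolved in DMSO and diluted in medium to final concentrations, then incubated 72 h at 37 °C, 5% CO₂. Viable cells read by AlamarBlue; IC₅₀ taken as the concentration giving 50% growth inhibition.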

[2] = Resistance ratio of IC50 for human MES-SA/Dx5 cells overexpressing MDR1 after 72 hrs to IC50 for human MESSA cells after 72 hrs; format: functional
Outline: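 Cytotoxicity compared in MDR1-overexpressing lines and their parental wild-type lines. 72 h exposure at 37 °C, viability by AlamarBlue, IC₅₀ at 50% growth inhibition. Resistance ratio = IC₅₀ in overexpressing line / IC₅₀ in parental line.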

HT-29 = assay: Cytotoxicity against human HT-29 cells after 72 hrs by alamar blue assay; format: functional, cell-based; details: HT-29, 72 h; outline: as §1
[3] = Cytotoxicity against human MESSA cells after 72 hrs by alamar blue assay; format: functional, cell-based; details: MES-SA; outline: as §1
NCI-H460 [4] = assay: Antitumor activity against human H460 cells xenografted in nu/nu mouse assessed as tumor growth inhibition at 30 mg/kg, po QD for 5 days followed by 2days without treatment for 2 weeks; format: functional; parameters: scale not given: the % may be the effect or the level left
Outline: (§2)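 Female nude (nu/nu) mice (males for prostate model) implanted sc in the flank with tumor cells (1 × 10⁶ for H460). Dosing began at 100-150 mm³, 10 mice/group. Oral gavage in 5% DMSO/5% Tween 80/1% CMC in water, 5 days on/2 off per cycle, 2 or 4 cycles. Volume = length×width²/2, measured twice weekly. TGI = (1 − ΔT/ΔC)×100; TGD = extra days to reach 500 mm³ versus control.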

[5] = Ratio of IC90 for mouse bone marrow cell to IC90 for human bone marrow cell; format: ADME, cell-based; details: bone marrow cells
Outline: (§3)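 CFU-GM colony assay in triplicate at 2 × 10⁴ cells per culture, using thawed normal human bone marrow or fresh mouse femoral marrow. Colonies were scored after 16-18 days. The IC50 or IC90 from each species gave the mouse/human ratio.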

[6] = Tmax in CD-1 mouse plasma at 50 mg/kg, ip by LC/MS/MS analysis; format: ADME, organism-based; parameters: dose 50 mg/kg, route intraperitoneal
Outline: (§4)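 CD-1 mice (~25 g) given 50 mg/kg ip in 5% DMSO/5% Tween 80 in water; three mice per time point, sampled up to 480 min. Blood taken by cardiac puncture into EDTA, then whole brain excised and homogenized in water. Proteins precipitated with ice-cold acetonitrile containing propranolol internal standard; supernatant analysed by HPLC/MS/MS.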

LNCaP = assay: Cytotoxicity against human LNCAP cells after 72 hrs by alamar blue assay; format: functional, cell-based; outline: as §1
NCI-H460 [7] = assay: Cytotoxicity against human H460 cells after 72 hrs by alamar blue assay in presence of 40 mg/ml HSA; format: functional, cell-based; details: NCI-H460, 72 h
Outline: (§5)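 H460 cells seeded at 4 × 10³ per well and grown 24 h. Compounds then cocultured with cells for 72 h at 37 °C, with or without 40 mg/mL human serum albumin. Viability read by AlamarBlue; IC₅₀ = 50% growth inhibition. Ratio compares the IC₅₀ with HSA to the IC₅₀ without.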

Malme-3M = assay: Cytotoxicity against human MALME-3M cells after 72 hrs by alamar blue assay; format: functional, cell-based; outline: as §1
[8] = Resistance ratio of IC50 for human H69AR cells overexpressing MRP1 after 72 hrs s to IC50 for human H69 cells after 72 hrs
[9] = Cytotoxicity against human bone marrow cell by CFU-GM assay; format: cell-based; details: for IC50: Homo sapiens, Bone marrow cell; for IC90: human, bone marrow cells
[10] = Tmax in CD-1 mouse brain at 50 mg/kg, ip by LC/MS/MS analysis; format: ADME, organism-based; parameters: dose 50 mg/kg, route intraperitoneal; outline: as §4
NCI-H69 = assay: Cytotoxicity against human H69 cells after 72 hrs by alamar blue assay; format: functional, cell-based; details: NCI-H69, 72 h; outline: as §1
NCI-H460 [11] = assay: Ratio IC50 for human H460 cells after 72 hrs in presence of 40 mg/ml HSA to IC50 for human H460 cells after 72 hrs; format: functional; outline: as §5
IGROV-1 = assay: Cytotoxicity against human IGROV1 cells after 72 hrs by alamar blue assay; format: functional, cell-based; details: IGROV-1, 72 h; outline: as §1
[12] = Cytotoxicity against human MES-SA/Dx5 cells overexpressing MDR1 after 72 hrs by alamar blue assay; format: functional, cell-based; details: MES-SA/Dx5, 72 h; outline: as §1
H69AR = assay: Cytotoxicity against human H69AR cells overexpressing MRP1 after 72 hrs by alamar blue assay
NCI-H460 [13] = assay: Antitumor activity against human H460 cells xenografted in nu/nu mouse assessed as tumor growth delay at 30 mg/kg, po QD for 5 days followed by 2days without treatment for 2 weeks; format: functional; outline: as §2
[14] = Half life in CD-1 mouse plasma at 50 mg/kg, ip by LC/MS/MS analysis; format: ADME, organism-based; parameters: dose 50 mg/kg, route intraperitoneal; outline: as §4
[15] = Ratio of IC50 for mouse bone marrow cell to IC50 for human bone marrow cell; format: cell-based; details: bone marrow cells; outline: as §3
DU-145 = assay: Cytotoxicity against human DU145 cells after 72 hrs by alamar blue assay; format: functional, cell-based; details: DU-145, 72 h; outline: as §1
PC-3 = assay: Cytotoxicity against human PC3 cells after 72 hrs by alamar blue assay; format: functional, cell-based; details: PC-3, 72 h; outline: as §1
[16] = Cmax in CD-1 mouse plasma at 50 mg/kg, ip by LC/MS/MS analysis; format: ADME, organism-based; parameters: dose 50 mg/kg, route intraperitoneal; outline: as §4
[17] = Half life in CD-1 mouse brain at 50 mg/kg, ip by LC/MS/MS analysis; format: ADME, organism-based; parameters: dose 50 mg/kg, route intraperitoneal; outline: as §4
[18] = Cmax in CD-1 mouse brain at 50 mg/kg, ip by LC/MS/MS analysis; format: ADME, organism-based; parameters: dose 50 mg/kg, route intraperitoneal; outline: as §4
[19] = AUC in CD-1 mouse plasma at 50 mg/kg, ip by LC/MS/MS analysis; format: ADME, organism-based; parameters: dose 50 mg/kg, route intraperitoneal; outline: as §4
Mus musculus = assay: Toxicity in nu/nu mouse assessed as body weight loss at 30 mg/kg, po QD for 5 days followed by 2 days without treatment for 2 weeks; format: organism-based; parameters: dose 30 mg/kg, route oral; details: in vivo
Outline: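 Female nude (nu/nu) mice (males for prostate model) bearing sc xenografts, dosing started at 100-150 mm³, 10/group. Oral gavage in 5% DMSO/5% Tween 80/1% CMC in water, QD 5 days on/2 off per cycle, 2 or 4 cycles. Body weight recorded twice weekly; maximum loss reported.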

[20] = Cytotoxicity against mouse bone marrow cell by CFU-GM assay; format: cell-based
Outline: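 CFU-GM colony assay on normal human bone marrow (thawed) or mouse femoral marrow (freshly extracted). Human colonies scored after 16-18 days. IC₅₀ taken from triplicate assays.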

[21] = AUC in CD-1 mouse brain at 50 mg/kg, ip by LC/MS/MS analysis; format: ADME, organism-based; parameters: dose 50 mg/kg, route intraperitoneal; outline: as §4
A-375 = assay: Cytotoxicity against human A375 cells after 72 hrs by alamar blue assay; format: functional, cell-based; details: A-375, 72 h; outline: as §1
[22] = Ratio of drug level in brain to plasma in CD-1 mouse at 50 mg/kg, ip; format: ADME, organism-based; parameters: dose 50 mg/kg, route intraperitoneal; outline: as §4
SK-MEL-2 = assay: Cytotoxicity against human SK-MEL-2 cells after 72 hrs by alamar blue assay; format: functional, cell-based; details: SK-MEL-2, 72 h; outline: as §1

CC[C@@]1(O)C(=O)Nc2c1c(CO)c(=O)n1c2-c2nc3ccccc3cc2C1
IC50 (NCI-H460 [1]; Homo sapiens, NCI-H460, 72 h): 7700 nM

CC[C@@]1(O)C(=O)OCc2c1c(N)c1n(c2=O)Cc2cc3ccccc3nc2-1
Ratio [2]: 1
IC50 (HT-29): 230 nM
IC50 [3]: 58 nM
Activity (NCI-H460 [4]): 79%
selectivity ratio [5]: 4
Tmax [6]: 0.5 h
IC50 (LNCaP): 110 nM
IC50 (NCI-H460 [7]): 120 nM
IC50 (Malme-3M): 780 nM
Ratio [8]: 1
IC50 [9]: 710 nM
IC90 [9]: 4800 nM
Tmax [10]: 0.5 h
IC50 (NCI-H69): 91 nM
Ratio (NCI-H460 [11]): 5
IC50 (IGROV-1): 120 nM
IC50 [12]: 60 nM
IC50 (H69AR): 91 nM
Time (NCI-H460 [13]): 15 days
half-life [14]: 4.17 h
selectivity ratio [15]: 6
IC50 (DU-145): 780 nM
IC50 (PC-3): 43 nM
Cmax [16]: 600 ng/mL
half-life [17]: 3.5 h
Cmax [18]: 600 ng/mL
AUC [19]: 1500 ng·h/mL
Activity (Mus musculus): 4%
IC50 [20]: 10 nM
AUC [21]: 1670 ng·h/mL
IC50 (NCI-H460 [1]; Homo sapiens, NCI-H460, 72 h): 18 nM
IC50 (NCI-H460 [1]; nci-h460): 23 nM
IC50 (A-375): 22 nM
Kp [22]: 101
IC50 (SK-MEL-2): 170 nM

CC[C@@]1(O)C(=O)OCc2c1cc1n(c2=O)Cc2cc3c(N)cccc3nc2-1 [9-AMINOCAMPTOTHECIN]
selectivity ratio [5]: 88
IC50 [9]: 1 nM
IC90 [9]: 8 nM
selectivity ratio [15]: 75
IC50 [20]: 90 nM

CCc1c2c(nc3ccccc13)-c1c3c(c(CO)c(=O)n1C2)[C@@](O)(CC)C(=O)N3
IC50 (NCI-H460 [1]; Homo sapiens, NCI-H460, 72 h): > 10000 nM
